Laboratory results published in ChEMBL document CHEMBL1255259, “Phosphorothioate-modified oligodeoxynucleotides inhibit human cytomegalovirus replication by blocking virus entry” (Antimicrob Agents Chemother, 2008).
Activity calls are given as the source filed them. The calls are words filed in the database; no cut-off is given here.

Columns and labels:
[1] = Cytotoxicity against HELF assessed as cell viability after 6 days by MTT assay; type: cell-based; details: human, HELF cells
Outline: (§1)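 HELF exposed to rising ODN concentrations (up to 10 μM) for 6 days; viable cells measured by MTT. CC50 taken as concentration that cuts viability to 50%.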

[2] = Cytotoxicity against HELF assessed as cell viability by MTT assay after 6 days at <=10 uM; type: cell-based; details: human, 144 h; outline: as §1
[3] = tested on: Human betaherpesvirus 5; assay: Antimicrobial activity against Human cytomegalovirus AD169 infected in compound pretreated HELF assessed as inhibition of viral replication measured after 6 days post-infection; type: functional, organism-based; details: Human betaherpesvirus 5, AD169, HELF
Outline: (§2)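 HELF pretreated with ODN 1 h before infection with HCMV AD169 (MOI 1); ODN kept in medium after 2 h adsorption at 37°C. At 6 days p.i., cells plus supernatants sonicated and titrated by plaque assay on HELF; plaques counted microscopically, expressed as PFU/ml (log10) or % of control. IC50/IC90 by linear regression; duplicate wells, three independent experiments, means ± SD.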

[4] = tested on: Human betaherpesvirus 5; assay: Antimicrobial activity against 0.1 uM compound pretreated Human cytomegalovirus AD169 infected in HELF assessed as reduction in viral titer 37 degC; type: functional, organism-based
Outline: (§3)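 HCMV AD169 (10^4 PFU) incubated with ODN at 0.1 μM at 4 or 37°C for various times; samples then diluted to bring ODN below an antivirally active level; residual infectivity titrated by plaque assay on HELF. Means ± SD of three independent experiments.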

[5] = tested on: Human betaherpesvirus 5; assay: Antimicrobial activity against Human cytomegalovirus AD169 infected in 1 uM compound pretreated HELF assessed as inhibition of viral replication measured after 6 days post-infection; type: functional, organism-based; outline: as §2
[6] = tested on: Human betaherpesvirus 5; assay: Antimicrobial activity against Human cytomegalovirus AD169 infected in HELF assessed as inhibition of viral replication at 1 uM measured after 6 days post-infection; type: functional, organism-based
[7] = tested on: Human betaherpesvirus 5; assay: Antimicrobial activity against Human cytomegalovirus AD169 infected in HELF assessed as inhibition of viral replication at 0.1 uM measured after 6 days post-infection; type: functional, organism-based
[8] = tested on: Human alphaherpesvirus 1; assay: Antimicrobial activity against Human herpesvirus 1 infected in compound pretreated HELF assessed as inhibition of viral replication at 1 uM; type: functional, organism-based
Outline: (§4)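 HELF pretreated with ODN (0.1 or 1 μM) 1 h before infection with a clinical HSV-1 isolate at MOI 0.1; ODN kept in medium after 2 h adsorption. Harvest at 48 h p.i., sonication, plaque titration on Vero cells. Means ± SD of three independent experiments.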

[9] = tested on: Human betaherpesvirus 5; assay: Antimicrobial activity against Human cytomegalovirus AD169 infected in 0.1 uM compound pretreated HELF assessed as inhibition of viral replication measured after 6 days post-infection; type: functional, organism-based; outline: as §2
[10] = tested on: Human alphaherpesvirus 1; assay: Antimicrobial activity against Human herpesvirus 1 infected in compound pretreated HELF assessed as inhibition of viral replication at 0.1 uM; type: functional, organism-based; outline: as §4
[11] = tested on: Human betaherpesvirus 5; assay: Antimicrobial activity against 0.1 uM compound pretreated Human cytomegalovirus AD169 infected in HELF assessed as reduction in viral titer at 4 degC; type: functional, organism-based; outline: as §3

| SMILES | CC50 at 144 h [1] [µM] | Activity [2] | IC50 [3] [nM] | IC90 [3] [nM] | inhibition [4] | inhibition [5] | inhibition [6] | inhibition [7] | inhibition [8] | inhibition [9] | inhibition [10] | inhibition [11] |
| --- | --- | --- | --- | --- | --- | --- | --- | --- | --- | --- | --- | --- |
| Cc1cn([C@H]2C[C@H](OP(O)(O)=S)[C@@H](COP(O)(=S)O[C@H]3C[C@H](n4cc(C)c(=O)[nH]c4=O)O[C@@H]3COP(O)(=S)O[C@H]3[C@@H](O)[C@H](n4cnc5c(=O)[nH]c(N)nc54)O[C@@H]3COP(O)(=S)O[C@H]3[C@@H](O)[C@H](n4ccc(N)nc4=O)O[C@@H]3COP(O)(=S)O[C@H]3C[C@H](n4cc(C)c(=O)[nH]c4=O)O[C@@H]3COP(O)(=S)O[C@H]3[C@@H](O)[C@H](n4cnc5c(=O)[nH]c(N)nc54)O[C@@H]3COP(O)(=S)O[C@H]3C[C@H](n4cc(C)c(=O)[nH]c4=O)O[C@@H]3COP(O)(=S)O[C@H]3C[C@H](n4cc(C)c(=O)[nH]c4=O)O[C@@H]3COP(O)(=S)O[C@H]3C[C@H](n4cc(C)c(=O)[nH]c4=O)O[C@@H]3COP(O)(=S)O[C@H]3C[C@H](n4cc(C)c(=O)[nH]c4=O)O[C@@H]3COP(O)(=S)O[C@H]3[C@@H](O)[C@H](n4cnc5c(=O)[nH]c(N)nc54)O[C@@H]3COP(O)(=S)O[C@H]3[C@@H](O)[C@H](n4ccc(N)nc4=O)O[C@@H]3COP(O)(=S)O[C@H]3C[C@H](n4cc(C)c(=O)[nH]c4=O)O[C@@H]3COP(O)(=S)O[C@H]3[C@@H](O)[C@H](n4cnc5c(=O)[nH]c(N)nc54)O[C@@H]3COP(O)(=S)O[C@H]3[C@@H](O)[C@H](n4ccc(N)nc4=O)O[C@@H]3COP(O)(=S)O[C@H]3C[C@H](n4cc(C)c(=O)[nH]c4=O)O[C@@H]3COP(O)(=S)O[C@H]3C[C@H](n4cc(C)c(=O)[nH]c4=O)O[C@@H]3COP(O)(=S)O[C@H]3C[C@H](n4cc(C)c(=O)[nH]c4=O)O[C@@H]3COP(O)(=S)O[C@H]3[C@@H](O)[C@H](n4cnc5c(=O)[nH]c(N)nc54)O[C@@H]3COP(O)(=S)O[C@H]3[C@@H](O)[C@H](n4ccc(N)nc4=O)O[C@@H]3COP(O)(=S)O[C@H]3C[C@H](n4cc(C)c(=O)[nH]c4=O)O[C@@H]3COP(O)(=S)O[C@H]3[C@@H](O)[C@H](n4cnc5c(=O)[nH]c(N)nc54)O[C@@H]3COP(O)(=S)O[C@H]3[C@@H](O)[C@H](n4ccc(N)nc4=O)O[C@@H]3COP(O)(=S)O[C@H]3C[C@H](n4cc(C)c(=O)[nH]c4=O)O[C@@H]3CO)O2)c(=O)[nH]c1=O (stereo partly specified) | > 10 | Non-toxic | 50 | 800 | inactive | Active | inactive | inactive | inactive | Active | inactive | inactive |
| Cc1cn([C@H]2C[C@H](OP(O)(=S)OC[C@H]3O[C@@H](n4ccc(N)nc4=O)[C@H](O)[C@@H]3OP(O)(=S)OC[C@H]3O[C@@H](n4cnc5c(=O)[nH]c(N)nc54)[C@H](O)[C@@H]3OP(O)(=S)OC[C@H]3O[C@@H](n4cc(C)c(=O)[nH]c4=O)C[C@@H]3OP(O)(=S)OC[C@H]3O[C@@H](n4ccc(N)nc4=O)[C@H](O)[C@@H]3OP(O)(=S)OC[C@H]3O[C@@H](n4cnc5c(=O)[nH]c(N)nc54)[C@H](O)[C@@H]3OP(O)(=S)OC[C@H]3O[C@@H](n4cc(C)c(=O)[nH]c4=O)C[C@@H]3OP(O)(=S)OC[C@H]3O[C@@H](n4cc(C)c(=O)[nH]c4=O)C[C@@H]3OP(O)(=S)OC[C@H]3O[C@@H](n4cc(C)c(=O)[nH]c4=O)C[C@@H]3OP(O)(=S)OC[C@H]3O[C@@H](n4cc(C)c(=O)[nH]c4=O)C[C@@H]3OP(O)(=S)OC[C@H]3O[C@@H](n4cnc5c(=O)[nH]c(N)nc54)[C@H](O)[C@@H]3OP(O)(=S)OC[C@H]3O[C@@H](n4cc(C)c(=O)[nH]c4=O)C[C@@H]3OP(O)(=S)OC[C@H]3O[C@@H](n4ccc(N)nc4=O)[C@H](O)[C@@H]3OP(O)(=S)OC[C@H]3O[C@@H](n4cnc5c(=O)[nH]c(N)nc54)[C@H](O)[C@@H]3OP(O)(=S)OC[C@H]3O[C@@H](n4cc(C)c(=O)[nH]c4=O)C[C@@H]3OP(O)(=S)OC[C@H]3O[C@@H](n4cc(C)c(=O)[nH]c4=O)C[C@@H]3OP(O)(=S)OC[C@H]3O[C@@H](n4cc(C)c(=O)[nH]c4=O)C[C@@H]3OP(O)(=S)OC[C@H]3O[C@@H](n4cc(C)c(=O)[nH]c4=O)C[C@@H]3OP(O)(=S)OC[C@H]3O[C@@H](n4cc(C)c(=O)[nH]c4=O)C[C@@H]3OP(O)(=S)OC[C@H]3O[C@@H](n4cc(C)c(=O)[nH]c4=O)C[C@@H]3OP(O)(=S)OC[C@H]3O[C@@H](n4cc(C)c(=O)[nH]c4=O)C[C@@H]3OP(O)(=S)OC[C@H]3O[C@@H](n4ccc(N)nc4=O)[C@H](O)[C@@H]3OP(O)(=S)OC[C@H]3O[C@@H](n4cnc5c(=O)[nH]c(N)nc54)[C@H](O)[C@@H]3OP(O)(=S)OC[C@H]3O[C@@H](n4cnc5c(N)ncnc54)[C@H](O)[C@@H]3OP(O)(O)=S)[C@@H](CO)O2)c(=O)[nH]c1=O (stereo partly specified) | > 10 | Non-toxic | 20 | 100 | inactive | Active | inactive | inactive | inactive | Active | inactive | inactive |
| Cc1cn([C@H]2C[C@H](OP(O)(O)=S)[C@@H](COP(O)(=S)O[C@H]3C[C@H](n4cc(C)c(=O)[nH]c4=O)O[C@@H]3COP(O)(=S)O[C@H]3[C@@H](O)[C@H](n4cnc5c(=O)[nH]c(N)nc54)O[C@@H]3COP(O)(=S)O[C@H]3[C@@H](O)[C@H](n4ccc(N)nc4=O)O[C@@H]3COP(O)(=S)O[C@H]3[C@@H](O)[C@H](n4cnc5c(N)ncnc54)O[C@@H]3COP(O)(=S)O[C@H]3[C@@H](O)[C@H](n4cnc5c(=O)[nH]c(N)nc54)O[C@@H]3COP(O)(=S)O[C@H]3C[C@H](n4cc(C)c(=O)[nH]c4=O)O[C@@H]3COP(O)(=S)O[C@H]3[C@@H](O)[C@H](n4ccc(N)nc4=O)O[C@@H]3COP(O)(=S)O[C@H]3[C@@H](O)[C@H](n4ccc(N)nc4=O)O[C@@H]3COP(O)(=S)O[C@H]3C[C@H](n4cc(C)c(=O)[nH]c4=O)O[C@@H]3COP(O)(=S)O[C@H]3C[C@H](n4cc(C)c(=O)[nH]c4=O)O[C@@H]3COP(O)(=S)O[C@H]3[C@@H](O)[C@H](n4cnc5c(=O)[nH]c(N)nc54)O[C@@H]3COP(O)(=S)O[C@H]3[C@@H](O)[C@H](n4ccc(N)nc4=O)O[C@@H]3COP(O)(=S)O[C@H]3[C@@H](O)[C@H](n4cnc5c(N)ncnc54)O[C@@H]3COP(O)(=S)O[C@H]3[C@@H](O)[C@H](n4cnc5c(=O)[nH]c(N)nc54)O[C@@H]3COP(O)(=S)O[C@H]3C[C@H](n4cc(C)c(=O)[nH]c4=O)O[C@@H]3COP(O)(=S)O[C@H]3[C@@H](O)[C@H](n4cnc5c(N)ncnc54)O[C@@H]3COP(O)(=S)O[C@H]3[C@@H](O)[C@H](n4ccc(N)nc4=O)O[C@@H]3COP(O)(=S)O[C@H]3[C@@H](O)[C@H](n4ccc(N)nc4=O)O[C@@H]3COP(O)(=S)O[C@H]3C[C@H](n4cc(C)c(=O)[nH]c4=O)O[C@@H]3CO)O2)c(=O)[nH]c1=O (stereo partly specified) | > 10 | Non-toxic | 40 | 900 | inactive | Active | inactive | inactive | inactive | Active | inactive | inactive |
